From ChEMBL document CHEMBL1122638, “8-Methoxypsoralen-nucleic acid photoreaction. Effect of methyl substitution on pyrone vs. furan photoaddition” (J Med Chem, 1984)

Key:
Type in all cases: functional
[1] = Furan monoadduct and diadduct distribution (products resulting from photoaddition with the nucleic acid poly (dA-dT)) after 10 min irradiation at 360 nm
In short: (§1)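 Alternating poly(dA-dT)·poly(dA-dT), 1 mg (1.5 µmol base pairs) in 1 mL 10 mM Tris pH 7.2, with 0.3 µmol tritiated psoralen added in 95% EtOH. Irradiated 10 min at 10 °C. Polymer ethanol-reprecipitated, then digested sequentially with DNase II (pH 5, 37 °C), phosphodiesterase II (pH 7) and alkaline phosphatase (pH 7.8-8.0). Adducts resolved by reverse-phase HPLC (water-methanol gradient, pH 2.2 phosphate), with A254 and ³H scintillation counting.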

[2] = Pyrone monoadduct distribution (product resulting from photoaddition with the nucleic acid poly (dA-dT)) after 10 min irradiation at 360 nm; in short: as §1
[3] = Total radioactivity after 10 min irradiation at 360 nm; in short: as §1
[4] = Total radioactivity (pyrone monoadduct, furan monoadduct and diadduct resulting from photoaddition with the nucleic acid poly (dA-dT)) after 10 min irradiation at 360 nm; in short: as §1

Row | Structure (SMILES) | Radioactivity [1] [%] | Radioactivity [2] [%] | Radioactivity [3] [%] | Radioactivity [4] [%]
1 | COc1c2oc(C)cc2cc2ccc(=O)oc12 | 73 | 17 | 90 | –
2 | COc1c2occc2cc2c(C)cc(=O)oc12 | 94 | 2 | 96 | –
3 | COc1c2occc2cc2ccc(=O)oc12 | 75 | 19 | – | 94
4 | COc1c2oc(C)cc2cc2c(C)cc(=O)oc12 | 94 | 2 | 96 | –
